Test results: ChEMBL document CHEMBL3612019, “Revisiting 1,3,4-Oxadiazol-2-ones: Utilization in the Development of ABHD6 Inhibitors” (Bioorg Med Chem, 2015)
Activity calls are given as the source filed them. The rule behind the calls is not given here.

Key:
[1] = target: T1, Fatty-acid amide hydrolase 1 (Homo sapiens) (UniProt O00519); experiment: Inhibition of human FAAH expressed in COS7 cell membranes at 10 uM pre-incubated for 10 mins before [3H]-AEA substrate addition by liquid scintillation counting; settings: COS-7
T1 sequence (whole entry): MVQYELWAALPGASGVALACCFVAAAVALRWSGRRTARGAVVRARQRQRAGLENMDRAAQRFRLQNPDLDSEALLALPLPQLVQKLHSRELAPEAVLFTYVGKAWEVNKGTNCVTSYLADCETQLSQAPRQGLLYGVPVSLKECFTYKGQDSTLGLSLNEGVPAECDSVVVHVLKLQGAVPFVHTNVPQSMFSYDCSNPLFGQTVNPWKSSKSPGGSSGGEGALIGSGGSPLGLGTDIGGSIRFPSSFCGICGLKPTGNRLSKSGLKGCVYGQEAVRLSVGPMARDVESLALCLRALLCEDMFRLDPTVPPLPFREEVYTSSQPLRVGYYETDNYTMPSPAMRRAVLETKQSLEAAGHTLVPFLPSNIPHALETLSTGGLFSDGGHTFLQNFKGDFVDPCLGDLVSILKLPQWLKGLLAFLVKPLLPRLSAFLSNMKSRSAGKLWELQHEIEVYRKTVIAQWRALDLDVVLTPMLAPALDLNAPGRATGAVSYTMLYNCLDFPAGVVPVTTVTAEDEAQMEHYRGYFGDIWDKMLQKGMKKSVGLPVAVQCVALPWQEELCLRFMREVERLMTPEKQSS

[2] = target: T2, Monoacylglycerol lipase ABHD6 (Homo sapiens, UniProt Q9BV23); experiment: Inhibition of human ABHD6 expressed in HEK293 cells assessed as reduction in glycerol production from 1-AG hydrolysis pre-incubated for 30 mins before 1-AG substrate addition and measured 90 mins post substrate addition by fluorescence method; format: cell-based
T2 sequence (Q9BV23 whole entry): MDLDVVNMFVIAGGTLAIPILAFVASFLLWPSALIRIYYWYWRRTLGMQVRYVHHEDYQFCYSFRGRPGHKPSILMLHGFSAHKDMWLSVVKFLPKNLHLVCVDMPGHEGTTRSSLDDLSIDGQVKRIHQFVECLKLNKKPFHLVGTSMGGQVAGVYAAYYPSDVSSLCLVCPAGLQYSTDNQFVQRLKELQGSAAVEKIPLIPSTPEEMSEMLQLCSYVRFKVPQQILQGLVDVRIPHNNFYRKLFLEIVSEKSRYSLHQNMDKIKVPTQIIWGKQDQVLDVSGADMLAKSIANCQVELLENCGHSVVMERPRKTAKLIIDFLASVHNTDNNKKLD
Procedure, shortened: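 hABHD6-HEK293 lysates pretreated 30 min with DMSO or inhibitor, then given 1-AG (12.5 µM final). Glycerol release was followed kinetically by fluorescence (emission 590 nm). Blanks without lysate were subtracted. IC50 was taken at the 90 min time point by nonlinear fitting of dose–response curves.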

[3] = target: T3, Monoglyceride lipase (Mus musculus) (UniProt O35678); experiment: Inhibition of MAGL in mouse whole brain membranes at 10 uM incubated for 1 hr by TAMRA-FP probe based competitive activity-based protein profiling assay; format: cell membranes; settings: Membrane
T3 sequence (whole entry): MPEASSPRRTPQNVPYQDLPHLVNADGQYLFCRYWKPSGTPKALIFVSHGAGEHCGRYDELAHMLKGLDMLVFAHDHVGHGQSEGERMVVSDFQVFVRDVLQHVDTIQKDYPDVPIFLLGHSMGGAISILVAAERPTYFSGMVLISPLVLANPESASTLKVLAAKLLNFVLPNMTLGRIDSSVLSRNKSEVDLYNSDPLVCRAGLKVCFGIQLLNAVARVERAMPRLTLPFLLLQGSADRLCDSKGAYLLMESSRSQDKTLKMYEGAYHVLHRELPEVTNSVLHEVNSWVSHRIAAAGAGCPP
Procedure, shortened: (§1)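 Competitive ABPP on mouse brain membranes (100 µg) treated 1 h with DMSO or inhibitor. TAMRA-FP labelling then ran 1 h at RT (final probe 2 µM). Reaction was quenched with gel loading buffer and proteins resolved by 10% SDS–PAGE for fluorescent band read-out. WWL70 located the ABHD6 band. Gels are representative of two experiments.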

[4] = target: T4, Lysophosphatidylserine lipase ABHD12 (Mus musculus) (UniProt Q99LR1); experiment: Inhibition of ABHD12 in mouse whole brain membranes at 10 uM incubated for 1 hr by TAMRA-FP probe based competitive activity-based protein profiling assay; format: cell membranes; settings: Membrane; procedure, shortened: as §1
T4 sequence (whole entry): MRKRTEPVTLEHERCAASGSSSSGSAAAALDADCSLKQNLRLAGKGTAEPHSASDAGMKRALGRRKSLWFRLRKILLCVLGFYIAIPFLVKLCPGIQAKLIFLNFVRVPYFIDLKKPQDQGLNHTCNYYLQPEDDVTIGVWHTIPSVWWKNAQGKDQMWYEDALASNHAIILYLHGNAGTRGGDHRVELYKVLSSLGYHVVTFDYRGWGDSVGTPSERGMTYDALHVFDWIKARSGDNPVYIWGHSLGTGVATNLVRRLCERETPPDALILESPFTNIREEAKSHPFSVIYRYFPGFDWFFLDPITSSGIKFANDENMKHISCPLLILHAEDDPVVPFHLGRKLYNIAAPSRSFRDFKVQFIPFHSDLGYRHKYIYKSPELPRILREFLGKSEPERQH

[5] = target: T5, Lysophosphatidylserine lipase ABHD12 (Homo sapiens) (UniProt Q8N2K0); experiment: Inhibition of human ABHD12 expressed in HEK293 cells assessed as remaining enzyme activity at 1 uM pre-incubated for 10 mins before 2-AG substrate addition by HPLC method; format: cell-based
T5 sequence (whole entry): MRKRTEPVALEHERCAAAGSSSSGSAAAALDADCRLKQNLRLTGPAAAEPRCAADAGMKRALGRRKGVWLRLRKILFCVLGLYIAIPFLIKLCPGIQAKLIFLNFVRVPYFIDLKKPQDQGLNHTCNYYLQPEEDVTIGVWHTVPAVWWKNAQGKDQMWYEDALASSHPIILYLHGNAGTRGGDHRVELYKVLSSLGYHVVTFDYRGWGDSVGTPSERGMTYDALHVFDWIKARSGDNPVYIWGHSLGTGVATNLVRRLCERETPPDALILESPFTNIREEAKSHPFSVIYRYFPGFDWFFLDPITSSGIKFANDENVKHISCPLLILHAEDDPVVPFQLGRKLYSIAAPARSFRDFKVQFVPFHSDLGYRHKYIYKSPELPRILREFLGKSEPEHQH

inhibition [1]	IC50 [2]	inhibition [3]	inhibition [4]	inhibition [5]	SMILES
18%	216 nM	inactive	inactive	inactive	COc1nn(Cc2cccc(N)c2)c(=O)o1
25%	73 nM	Active	Active	inactive	Nc1cccc(Cn2nc(Oc3ccccc3)oc2=O)c1
